Drawing on ChEMBL document CHEMBL3232778, “One-pot synthesis and radical scavenging activity of novel polyhydroxylated 3-arylcoumarins” (Eur J Med Chem, 2014), this text covers Activity and EC50 for 20 compounds.

The source made the active and inactive calls. No cut-off for these calls is given here.

The term EC50 denotes the concentration at which the effect is half-maximal.

The test system of the first experiment is Radical scavenging activity. The experiment can be described thus: Antioxidant activity assessed as DPPH radical scavenging activity up to 100 uM by spectrophotometry. The format is functional.
With `O=C(O)c1ccccc1-c1cc2c(O)cccc2oc1=O`, the result was inactive. On the same count and under the same terms, with `O=C(O)c1ccccc1-c1cc2cccc(O)c2oc1=O` the entry was “inactive”; with `O=C(O)c1ccccc1-c1cc2ccccc2oc1=O`, “inactive”; with `O=C(O)c1ccccc1-c1cc2ccc(O)cc2oc1=O`, “inactive”.

With `O=C(O)c1ccccc1-c1cc2cc(O)ccc2oc1=O`, the result was inactive. Still for that read-out and setting: with `O=C(O)c1ccccc1-c1cc2cc(Br)ccc2oc1=O` the entry was “inactive”.

The test system of the next experiment is Radical scavenging activity. The experiment can be described thus: Antioxidant activity assessed as DPPH radical scavenging activity by spectrophotometry. The format is functional. The procedure, abridged: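 DPPH• in methanol, prepared daily and kept from light; 0.5 mL test solution in methanol (4-25 µM) added to 0.5 mL of 100 µM DPPH•. Absorbance read at 518 nm at intervals until equilibrium, with a methanol blank; triplicates, five analyte concentrations. %DPPH• remaining = Af/A0×100; concentration plotted against % remaining to get the 50% scavenging value.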
On the technique in general: The DPPH test is a chemical assay of radical scavenging.
As to `O=C(O)c1cc(O)c(O)cc1-c1cc2cc(O)c(O)cc2oc1=O`, the EC50 is 5.3 µM. For `Cc1c(C)c2c(c(C)c1O)CCC(C)(C(=O)O)O2` (stereo not given) [TROLOX], the EC50 worked out at 9.34 µM. Regarding `O=C(O)/C=C/c1ccc(O)c(O)c1` [CAFFEIC ACID], the EC50 came out at 9.48 µM. Same read-out and setting: then `O=C(O)c1cc(O)c(O)cc1-c1cc2ccc(O)c(O)c2oc1=O`, with 3.39 µM; and `O=C(O)c1cc(O)c(O)cc1-c1cc2cc(O)ccc2oc1=O`, with 3.17 µM.

Turning to `O=C(O)c1ccccc1-c1cc2cc(O)c(O)cc2oc1=O`, the EC50 amounted to 5.32 µM. Still for that read-out and setting: with `O=C(O)c1cc(O)c(O)cc1-c1cc2c(O)cccc2oc1=O` the figure was 6.86 µM; with `O=C(O)c1ccc(O)c(O)c1` [PROTOCATECHUIC ACID], 8.83 µM; with `O=C(O)c1ccccc1-c1cc2ccc(O)c(O)c2oc1=O`, 3.59 µM. On the same count and under the same terms, with `O=C(O)c1cc(O)c(O)cc1-c1cc2ccccc2oc1=O` the figure was 5.14 µM; with `O=C(O)c1cc(O)c(O)cc1-c1cc2ccc(O)cc2oc1=O`, 6.02 µM. Turning to `O=C(O)c1cc(O)c(O)cc1-c1cc2cccc(O)c2oc1=O`, the EC50 was found to be 4.09 µM.

For `O=C(O)c1cc(O)c(O)c(O)c1` [GALLIC ACID], the EC50 came out at 5.34 µM.

For `O=C(O)c1cc(O)c(O)cc1-c1cc2cc(Br)ccc2oc1=O`, the EC50 was 4.02 µM.
